Data from ChEMBL document CHEMBL3244249, “Studies on vitamin D (calciferol) and its analogues. 15. 24-Nor-1alpha,25-dihydroxyvitamin D3 and 24-nor-25-hydroxy-5,6-trans-vitamin D3” (1978).
Active and inactive are the calls of the source. The calls are words filed in the database; no cut-off is given here.

Columns and labels:
[1] = test system: Gallus gallus; test: Induction of intestinal calcium absorption in vitamin-D-deficient chicken assessed per 0.2 ml of plasma at 163 nmol, ip using 45Ca2+ and 40Ca2+ after 5 to 36 hrs; format: functional, organism-based
How it was run: (§1)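 Rachitic chicks given a single 163-nmol intraperitoneal dose and sampled between 5 and 36 h afterward. ICA and BCM were read by the Hibberd–Norman procedure: duodenal 45Ca2+/40Ca2+ load, then serum collected 30 min later. ICA was taken as serum radioactivity and BCM as serum calcium by atomic absorption.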

[2] = test system: Gallus gallus; test: Induction of bone calcium mobilization in vitamin-D-deficient chicken assessed per 100 ml of serum at 163 nmol, ip using 45Ca2+ and 40Ca2+ after 5 to 36 hrs; format: functional, organism-based; how it was run: as §1
[3] = species: Gallus gallus; test: Displacement of [3H]-1-alpha,25-(OH)2-D3 from chicken intestinal cytosol chromatin receptor after 30 mins by scintillation counting relative to 1-alpha,25-(OH)2-D3
How it was run: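 Reconstituted chick intestinal cytosol–chromatin receptor system. Nonradioactive competitor plus tritiated 1α,25-(OH)2-D3 (2 × 10^-8 M, constant saturating) with chromatin (375 μg DNA) in cytosol, incubated 30 min at 25 °C. Chromatin reisolated by centrifugation, washed three times (0.5% Triton X-100, 0.01 M Tris-HCl pH 8.5), and bound tritium counted by liquid scintillation. Expressed as RCI, with 1α,25-(OH)2-D3 set at 100.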

[4] = test system: Gallus gallus; test: Induction of intestinal calcium absorption in vitamin-D-deficient chicken assessed per 0.2 ml of plasma at 0.60 nmol, ip using 45Ca2+ and 40Ca2+ after 12 hrs relative to control; format: functional
How it was run: (§2)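 Rachitic White Leghorn cockerels (4 weeks on a rachitogenic low-calcium diet without vitamin D, zero-calcium diet for the final 3 days) dosed intraperitoneally. Under light ether anesthesia, 5 μCi 45Ca2+ plus 4 mg 40Ca2+ carrier was placed in the duodenum. Birds were decapitated after 30 min. 45Ca radioactivity counted per 0.2 mL serum aliquot (cpm ± SEM). The enhancement ratio is relative to vitamin D-deficient controls.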

[5] = test system: Gallus gallus; test: Induction of intestinal calcium absorption in vitamin-D-deficient chicken assessed per 0.2 ml of plasma at 3 nmol, ip using 45Ca2+ and 40Ca2+ after 12 hrs relative to control; format: functional; how it was run: as §2
[6] = test system: Gallus gallus; test: Induction of bone calcium mobilization in vitamin-D-deficient chicken assessed per 100 ml of serum at 0.60 nmol, ip using 45Ca2+ and 40Ca2+ after 12 hrs; format: functional
How it was run: (§3)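 White Leghorn cockerels raised 4 weeks on a rachitogenic low-calcium diet without vitamin D, switched to a zero-calcium diet 3 days before assay. Analogue given intraperitoneally. Under light ether anesthesia, 5 μCi 45Ca2+ plus 4 mg 40Ca2+ carrier was put into the exposed duodenum. Birds were decapitated 30 min later and blood allowed to clot. Serum Ca2+ measured by atomic absorption on diluted serum, as mg/100 mL ± SEM.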

[7] = test system: Gallus gallus; test: Induction of intestinal calcium absorption in vitamin-D-deficient chicken assessed per 0.2 ml of plasma at 0.60 nmol, ip using 45Ca2+ and 40Ca2+ after 12 hrs; format: functional; how it was run: as §2
[8] = test system: Gallus gallus; test: Induction of bone calcium mobilization in vitamin-D-deficient chicken assessed per 100 ml of serum at 3 nmol, ip using 45Ca2+ and 40Ca2+ after 12 hrs; format: functional; how it was run: as §3
[9] = test system: Gallus gallus; test: Induction of intestinal calcium absorption in vitamin-D-deficient chicken assessed per 0.2 ml of plasma at 3 nmol, ip using 45Ca2+ and 40Ca2+ after 12 hrs; format: functional; how it was run: as §2
[10] = test system: Gallus gallus; test: Induction of bone calcium mobilization in vitamin-D-deficient chicken assessed per 100 ml of serum at 62 nmol, ip using 45Ca2+ and 40Ca2+ after 36 hrs; format: functional; how it was run: as §3
[11] = test system: Gallus gallus; test: Induction of intestinal calcium absorption in vitamin-D-deficient chicken assessed per 0.2 ml of plasma at 310 nmol, ip using 45Ca2+ and 40Ca2+ after 14 hrs; format: functional; how it was run: as §2
[12] = test system: Gallus gallus; test: Induction of intestinal calcium absorption in vitamin-D-deficient chicken assessed per 0.2 ml of plasma at 62 nmol, ip using 45Ca2+ and 40Ca2+ after 36 hrs relative to control; format: functional; how it was run: as §2
[13] = test system: Gallus gallus; test: Induction of intestinal calcium absorption in vitamin-D-deficient chicken assessed per 0.2 ml of plasma at 62 nmol, ip using 45Ca2+ and 40Ca2+ after 24 hrs; format: functional; how it was run: as §2
[14] = test system: Gallus gallus; test: Induction of intestinal calcium absorption in vitamin-D-deficient chicken assessed per 0.2 ml of plasma at 62 nmol, ip using 45Ca2+ and 40Ca2+ after 36 hrs; format: functional; how it was run: as §2
[15] = test system: Gallus gallus; test: Induction of bone calcium mobilization in vitamin-D-deficient chicken assessed per 100 ml of serum at 62 nmol, ip using 45Ca2+ and 40Ca2+ after 14 hrs; format: functional; how it was run: as §3
[16] = test system: Gallus gallus; test: Induction of bone calcium mobilization in vitamin-D-deficient chicken assessed per 100 ml of serum at 310 nmol, ip using 45Ca2+ and 40Ca2+ after 14 hrs; format: functional; how it was run: as §3
[17] = test system: Gallus gallus; test: Induction of intestinal calcium absorption in vitamin-D-deficient chicken assessed per 0.2 ml of plasma at 3.1 nmol, ip using 45Ca2+ and 40Ca2+ after 14 hrs; format: functional; how it was run: as §2
[18] = test system: Gallus gallus; test: Induction of bone calcium mobilization in vitamin-D-deficient chicken assessed per 100 ml of serum at 3.1 nmol, ip using 45Ca2+ and 40Ca2+ after 14 hrs; format: functional; how it was run: as §3
[19] = test system: Gallus gallus; test: Induction of intestinal calcium absorption in vitamin-D-deficient chicken assessed per 0.2 ml of plasma at 62 nmol, ip using 45Ca2+ and 40Ca2+ after 18 hrs; format: functional; how it was run: as §2
[20] = test system: Gallus gallus; test: Induction of intestinal calcium absorption in vitamin-D-deficient chicken assessed per 0.2 ml of plasma at 15.5 nmol, ip using 45Ca2+ and 40Ca2+ after 14 hrs; format: functional; how it was run: as §2
[21] = test system: Gallus gallus; test: Induction of intestinal calcium absorption in vitamin-D-deficient chicken assessed per 0.2 ml of plasma at 62 nmol, ip using 45Ca2+ and 40Ca2+ after 24 hrs relative to control; format: functional; how it was run: as §2
[22] = test system: Gallus gallus; test: Induction of bone calcium mobilization in vitamin-D-deficient chicken assessed per 100 ml of serum at 0.62 nmol, ip using 45Ca2+ and 40Ca2+ after 14 hrs; format: functional; how it was run: as §3
[23] = test system: Gallus gallus; test: Induction of intestinal calcium absorption in vitamin-D-deficient chicken assessed per 0.2 ml of plasma at 15.5 nmol, ip using 45Ca2+ and 40Ca2+ after 14 hrs relative to control; format: functional; how it was run: as §2
[24] = test system: Gallus gallus; test: Induction of intestinal calcium absorption in vitamin-D-deficient chicken assessed per 0.2 ml of plasma at 62 nmol, ip using 45Ca2+ and 40Ca2+ after 14 hrs; format: functional; how it was run: as §2
[25] = test system: Gallus gallus; test: Induction of bone calcium mobilization in vitamin-D-deficient chicken assessed per 100 ml of serum at 62 nmol, ip using 45Ca2+ and 40Ca2+ after 18 hrs; format: functional; how it was run: as §3
[26] = test system: Gallus gallus; test: Induction of intestinal calcium absorption in vitamin-D-deficient chicken assessed per 0.2 ml of plasma at 0.62 nmol, ip using 45Ca2+ and 40Ca2+ after 14 hrs; format: functional; how it was run: as §2
[27] = test system: Gallus gallus; test: Induction of bone calcium mobilization in vitamin-D-deficient chicken assessed per 100 ml of serum at 62 nmol, ip using 45Ca2+ and 40Ca2+ after 24 hrs; format: functional; how it was run: as §3
[28] = test system: Gallus gallus; test: Induction of intestinal calcium absorption in vitamin-D-deficient chicken assessed per 0.2 ml of plasma at 310 nmol, ip using 45Ca2+ and 40Ca2+ after 14 hrs relative to control; format: functional; how it was run: as §2
[29] = test system: Gallus gallus; test: Induction of intestinal calcium absorption in vitamin-D-deficient chicken assessed per 0.2 ml of plasma at 62 nmol, ip using 45Ca2+ and 40Ca2+ after 18 hrs relative to control; format: functional; how it was run: as §2
[30] = test system: Gallus gallus; test: Induction of intestinal calcium absorption in vitamin-D-deficient chicken assessed per 0.2 ml of plasma at 0.62 nmol, ip using 45Ca2+ and 40Ca2+ after 14 hrs relative to control; format: functional; how it was run: as §2
[31] = test system: Gallus gallus; test: Induction of bone calcium mobilization in vitamin-D-deficient chicken assessed per 100 ml of serum at 15.5 nmol, ip using 45Ca2+ and 40Ca2+ after 14 hrs; format: functional; how it was run: as §3
[32] = test system: Gallus gallus; test: Induction of intestinal calcium absorption in vitamin-D-deficient chicken assessed per 0.2 ml of plasma at 3.1 nmol, ip using 45Ca2+ and 40Ca2+ after 14 hrs relative to control; format: functional; how it was run: as §2
[33] = test system: Gallus gallus; test: Induction of intestinal calcium absorption in vitamin-D-deficient chicken assessed per 0.2 ml of plasma at 62 nmol, ip using 45Ca2+ and 40Ca2+ after 14 hrs relative to control; format: functional; how it was run: as §2
[34] = test system: Gallus gallus; test: Induction of bone calcium mobilization in vitamin-D-deficient chicken assessed per 100 ml of serum at 3.3 nmol, ip using 45Ca2+ and 40Ca2+ after 24 hrs; format: functional; how it was run: as §3
[35] = test system: Gallus gallus; test: Induction of intestinal calcium absorption in vitamin-D-deficient chicken assessed per 0.2 ml of plasma at 3.3 nmol, ip using 45Ca2+ and 40Ca2+ after 24 hrs relative to control; format: functional; how it was run: as §2
[36] = test system: Gallus gallus; test: Induction of intestinal calcium absorption in vitamin-D-deficient chicken assessed per 0.2 ml of plasma at 3.3 nmol, ip using 45Ca2+ and 40Ca2+ after 24 hrs; format: functional; how it was run: as §2

## C=C1CC[C@H](O)C/C1=C\C=C1/CCC[C@]2(C)[C@@H]([C@H](C)CCCC(C)(C)O)CC[C@@H]12
[1]
  Activity: Active
[2]
  Activity: Active
[3]
  RCI: 0.58%

## C=C1/C(=C\C=C2/CCC[C@]3(C)[C@@H]([C@H](C)CCCC(C)(C)O)CC[C@@H]23)C[C@@H](O)C[C@@H]1O [CALCITRIOL]
[1]
  Activity: Active
[2]
  Activity: Active
[4]
  Ratio: 3.1
[5]
  Ratio: 2.5
[6]
  Activity: 6.6 mg
[7]
  Activity: 1630 cpm
[8]
  Activity: 6.1 mg
[9]
  Activity: 1320 cpm

## C=C1/C(=C\C=C2/CCC[C@]3(C)[C@@H]([C@H](C)CCC(C)(C)O)CC[C@@H]23)C[C@@H](O)C[C@@H]1O
[10]
  Activity: 4.3 mg
[11]
  Activity: 1530 cpm
[12]
  Ratio: 1.1
[13]
  Activity: 770 cpm
[14]
  Activity: 590 cpm
[15]
  Activity: 5 mg
[16]
  Activity: 6.5 mg
[17]
  Activity: 560 cpm
[18]
  Activity: 4.4 mg
[19]
  Activity: 1470 cpm
[20]
  Activity: 680 cpm
[3]
  RCI: 46%
[21]
  Ratio: 1.5
[22]
  Activity: 4.8 mg
[23]
  Ratio: 1.3
[24]
  Activity: 930 cpm
[25]
  Activity: 5.6 mg
[26]
  Activity: 420 cpm
[27]
  Activity: 5.4 mg
[28]
  Ratio: 2.9
[29]
  Ratio: 2.8
[30]
  Ratio: 0.8
[31]
  Activity: 5.1 mg
[32]
  Ratio: 1.1
[33]
  Ratio: 1.8

## C=C1CC[C@H](O)C/C1=C\C=C1/CCC[C@]2(C)[C@@H]([C@H](C)CCCCC(C)(C)O)CC[C@@H]12
[3]
  RCI: 0.066%

## C=C1CC[C@H](O)C/C1=C\C=C1/CCC[C@]2(C)[C@@H]([C@H](C)CCC(C)(C)O)CC[C@@H]12
[1]
  Activity: inactive
[2]
  Activity: inactive
[3]
  RCI: 0.1%

## C=C1CC[C@H](O)C/C1=C/C=C1\CCC[C@]2(C)[C@@H]([C@H](C)CCCC(C)(C)O)CC[C@@H]12
[1]
  Activity: Active
[2]
  Activity: Active

## C=C1CC[C@H](O)C/C1=C/C=C1\CCC[C@]2(C)[C@@H]([C@H](C)CCCC(C)C)CC[C@@H]12 [CHOLECALCIFEROL]
[34]
  Activity: 6.3 mg
[35]
  Ratio: 4.6
[36]
  Activity: 2430 cpm
